From PubChem BioAssay
Scp-1 inhibitor: Scp-1 (human) phosphatase inhibition; Q9GZU7; Recombinant Scp1, phosphopeptide, malachite green phosphate absorbance; inhibition, % at 20 µM; hit rate 0.88% among 340,000;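 active means inhibition above about 50% at 20 µM, limit read from the data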;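 further: plate controls were DMSO wells with enzyme for no effect and wells lacking enzyme for full effect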
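Test system: SCP-1 phosphatase catalytic domain, residues 76-261; measured by: colorimetric phosphate reagent with accelerator and stabiliser, absorbance at 630 nm; timing: enzyme reaction 45 min at room temperature, colour 5 min, stabilisation 30 min; also added: Phosphorylated 17-residue peptide substrate; compound dosing: one concentration, 20 µM, with 1.0% DMSO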
STEP inh: inhibitors of human striatal-enriched phosphatase STEP. hit rate 0.25% among 360,000. inhibition, % at 20 µM. recombinant STEP, OMFP fluorogenic substrate, fluorescence;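 active means inhibition at 20 µM, scaled per plate between control wells, above about 37%, limit read from the data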;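 further: 0% = DMSO with enzyme and substrate and 100% = substrate only without enzyme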
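material = STEP tyrosine phosphatase | reagent = fluorogenic phosphatase substrate OMFP at 25 µM final | doses = single compound dose of 20 µM, 1% DMSO final | schedule = 20 min reaction, room temperature, in the dark | measured by = fluorescence, 480/540 nm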
DNMT1 block: inhibitors of human DNMT1. P26358. DNMT1 molecular beacon, Hinp1I cleavage, fluorescence. inhibition (reported as % activation of signal), % at 10 µM. hit rate 0.83% among 360,000. AID 588458; in the data active means inhibition above about 50%
SUMO1-SIM PPI: SUMO1-SIM interaction modulation; SUMO1 binding to a labelled peptide, TR-FRET, 1 h; inhibition, % at 20 µM; hit rate 0.33% among 360,000; in the data active means inhibition above about 37%
LMPTP block: LMPTP (human) inhibition. recombinant LMPTP-A, OMFP fluorogenic substrate, fluorescence intensity. inhibition, % at 20 µM. hit rate 0.22% among 360,000;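 active means compounds that cut the enzyme signal by at least half of the control window in the single-dose screen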;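 further: plate controls were DMSO wells with enzyme plus substrate for no effect and substrate without enzyme for full effect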
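Assay system: LMPTP-A phosphatase enzyme | Input: 0.625 nM enzyme | Also added: Fluorogenic phosphatase substrate OMFP at 400 µM final | Compound dosing: One test concentration per compound, 20 µM, with 3% DMSO overall | Schedule: 50 min enzyme reaction at room temperature, protected from light | Signal: Fluorescence intensity | Benchmarks: no-enzyme and uninhibited controls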
GRK2 inh: blocks RNA aptamer binding to human GRK2; bead flow cytometry, FAM-aptamer displacement from GRK2; inhibition of aptamer binding, % at 10 µM; hit rate 0.59% among 330,000; AID 488847;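 active means inhibition of aptamer binding above 40%, roughly 3 SD of noise, on plates passing a quality check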;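 further: median bead fluorescence of bound FAM aptamer so fluorescent compounds give negative values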
GRK2 CP1: confirmation of human GRK2 inhibitors displacing RNA aptamer; shares compounds with GRK2 inh; hit rate 4% among 2,000; aptamer displacement, % at 10 µM; bead-bound GRK2, FAM-aptamer displacement, flow cytometry;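 active means aptamer displacement above 40%, near three times the noise of non-fluorescent compounds, on plates passing quality checks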;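 further: negative values mostly reflect intrinsic compound fluorescence rather than true enhancement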
Aptamer quench SP: quenches fluorescent RNA aptamer, GRK2 hit artifact. fluorescence response (% of DMSO), % at 10 µM. AID 504580. Carboxyfluorescein RNA aptamer on beads, flow cytometry quenching; active compounds read low. shares compounds with GRK2 inh. 2,000 tested, under 10 active;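 active means compounds that quench the bead-bound fluorescent RNA probe, cutting fluorescence to under half of the solvent control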;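 further: counterscreen run without GRK2 so only probe quenching by compound is measured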
GRK2 CP2: confirmation of human GRK2 inhibitors binding RNA aptamer site | shares compounds with GRK2 inh | bead-bound GRK2, FAM-aptamer displacement, flow cytometry | inhibition of aptamer binding, % at 10 µM | 360 tested, under 10 active | AID 504782;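 active means inhibition of aptamer binding above 40%, about triple the noise seen with nonglowing compounds, on plates passing quality control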;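 further: negative values mostly come from compounds that fluoresce themselves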
FAM quench SP: quenches fluorescent RNA aptamer, GRK2 hit artifact | shares compounds with GRK2 inh | carboxyfluorescein RNA aptamer beads, flow cytometry quenching; active compounds read low | fluorescence response vs DMSO, % at 10 µM | 360 tested, under 10 active | AID 588494;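 active means response vs DMSO under 50%, meaning signal dropped by over half, treated as fluorescence quencher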;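 further: labelled aptamer on streptavidin beads without GRK2 as a quench counter-screen; 100% = bead fluorescence of DMSO wells and lower means quenching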
* marks the source's active call; other numbers are inactive results; x = no result shown. A selection: hits, their analogues and other compounds. The true share with any hit is near 2.2%.

SMILES	Scp-1 inhibitor	STEP inh	DNMT1 block	SUMO1-SIM PPI	LMPTP block	GRK2 inh	GRK2 CP1	Aptamer quench SP	others
Cc1ccc(CCSCC(=O)O)cn1	-10	1	-4	0	-1	74*	3	100
CCN1C(=O)[C@H]2[C@H]3CN=C(SCc4ccccc4)N3[C@@](Cc3ccccc3)(C(=O)OC)[C@H]2C1=O	7	1	1	3	-2	2	x	x
O=C(c1ccc(CS(=O)c2ccccc2Cl)o1)N1CCN(C2CCCCC2)CC1 (stereo unspecified)	x	-2	0	-3	0	x	x	x
Cc1ccc(/C=C/C(=O)NCCc2c[nH]c3ccccc23)o1	2	0	-7	-8	-1	94*	0	101
O=C(NC1CC1)c1cc(=S)[nH]c2ccccc12	-3	-1	0	-12	-1	29	1	99
Cc1cccc(N=C2NC(=O)/C(=C/c3cccn3C)S2)c1	-8	4	0	-11	2	1	x	x
Nc1ccn([C@@H]2O[C@H](C(=O)NCc3ccc4c(c3)OCO4)[C@@H](O)[C@H]2O)c(=O)n1	x	-2	-3	5	-1	x	x	x
OCCC1CN(Cc2cccc3c2OCO3)CCN1C1CCCCC1 (stereo unspecified)	7	-4	4	1	-1	99*	1	98
CC(=O)Nc1ccc(S(=O)(=O)NNC(=O)c2cccc(Cl)c2)cc1	2	-2	1	-2	-2	92*	-1	100
Oc1ccc2ccccc2c1-c1sc(Nc2ccccc2)n[n+]1-c1ccc(F)cc1	0	-8	34	-23	2	0	x	x
Cc1cc(C)n(/N=C/c2c[nH]c3ccccc23)c(=O)c1C#N	1	-1	4	-4	1	65*	1	108
CCCCN(C)C(=O)c1cc2c(Cl)nc3ccccc3c2s1	-5	4	4	-2	1	49*	0	102
Cc1ccc2nc3n(c(=O)c2c1)-c1ncccc1C(=O)NC3Cc1ccc(O)cc1 (stereo unspecified)	x	8	4	1	-1	x	x	x
C[C@H]1CNC(=O)c2c(C(=O)Nc3ccc(CNC(=O)OC(C)(C)C)cc3)ncn21	x	-1	-2	1	-1	x	x	x
C/C=C/c1cccc(-c2nc(C(=O)N3CCCCC3)cc3c2[C@@H](CCO)N(C(=O)NC(C)C)C3)c1	x	x	x	4	0	x	x	x
Cc1cccc(S(=O)(=O)NC(=O)C2(C)CCN2C(=O)CCC2CCCC2)c1 (stereo unspecified)	x	-2	9	-4	-4	x	x	x
COc1cc(N)c(C(=O)c2nccc3cc(OC)c(OC)cc23)cc1OC	-5	4	-3	-8	-2	2	x	x
S=C(c1ccccc1)N1CCN(C(=S)c2ccccc2)CC1	-7	3	-2	-1	-1	0	x	x
NC(c1csc(Nc2ccc(C(F)(F)F)cn2)n1)C1CCCCC1 (stereo unspecified)	x	4	0	-39	-2	x	x	x
CC(=O)N1C[C@H]2CON(C)[C@H]2C[C@H]1c1ccc(-c2cccnc2)cc1	x	0	5	8	-1	x	x	x
CCOC(=O)C1CCCN(C(=O)c2cncc(Br)c2)CC1 (stereo unspecified)	x	-1	6	-5	-2	x	x	x
C(=N\Nc1nccc(-c2cccnc2)n1)/c1ccccc1	-7	-3	-3	-13	1	2	x	x
C=CCNC(=S)NNC(=O)C(CCCC)CC(O)COCC(C)C (stereo unspecified)	-4	0	0	1	-1	45*	4	101
Cc1cc(/C=N/NC(N)=O)c(C)c(CO)c1	-1	13	-3	1	-1	77*	3	98
CCOc1ccc(CNC(=O)C2CCN(S(=O)(=O)N3CCC(C)CC3)CC2)cc1OC	x	0	-3	1	-1	x	x	x
SMILES	Scp-1 inhibitor	STEP inh	DNMT1 block	SUMO1-SIM PPI	LMPTP block	GRK2 inh	GRK2 CP1	Aptamer quench SP	others
O=C1NC[C@H](CCCCN2CCN(CCc3ccccc3)C(=O)C2=O)N(CCC2CCCCC2)C1=O	x	x	x	2	1	x	x	x
O=C(O)CSc1nc2sc3c(c2c(=O)n1Cc1ccccc1)CCCCC3	-16	2	3	8	1	12	x	x
Cc1ccc(N(CC(=O)Nc2ccccc2-c2ccccc2)S(=O)(=O)c2ccccc2)c(C)c1	3	4	-2	3	3	40	-3	106
O=C(Nc1ccc2c(c1)OCCO2)C(c1ccncc1)n1c(=O)c(-c2cc3ccccc3[nH]2)nc2ccccc21 (stereo unspecified)	x	x	x	-15	3	x	x	x
Cc1ccc(CN2C(=O)CSCC2(C)C(=O)NCc2ccccc2)cc1 (stereo unspecified)	x	x	x	-3	0	x	x	x
Cc1ccc(-n2ncc3c(SCC(=O)NNC(=O)C(C)C)ncnc32)cc1	3	-5	10	6	-1	97*	-1	100
COc1cc(/C=N/n2c(-c3ccccc3)n[nH]c2=S)cc(OC)c1O	-6	4	1	0	-2	4	x	x
O=C(NNC(=S)Nc1ccccc1C(F)(F)F)c1ccc(Br)o1	-14	-1	-3	-2	0	42*	2	101
c1ccc(CCn2c(SCc3ccccc3)nnc2-c2ccncc2)cc1	-8	0	3	-2	0	3	x	x
CCN(CC(=O)Nc1cc(Cl)ccc1C)CC(=O)NC1CC1	x	-3	4	4	-1	x	x	x
COc1ccc(NC(=O)c2noc3c2CCCCC3)cc1	-7	-2	2	3	0	1	x	x
COc1ccc(C2CC(C(F)(F)F)n3nc(C(=O)Nc4c(C)n(C)n(-c5ccccc5)c4=O)c(Cl)c3N2)cc1 (stereo unspecified)	x	x	x	x	x	1	5	98
